Bioassay records: PubChem, Sanford-Burnham Center for Chemical Genomics
SENP8 block-1: inhibitors of human SENP8 protease; 1.2% of 330,000 active; purified SENP8, Z-RLRGG-aminoluciferin cleavage, luminescence; inhibition, % at 10 µM; Q96LD8; in the data active = inhibition above about 50%
Target sequence (Q96LD8 whole entry, looked up): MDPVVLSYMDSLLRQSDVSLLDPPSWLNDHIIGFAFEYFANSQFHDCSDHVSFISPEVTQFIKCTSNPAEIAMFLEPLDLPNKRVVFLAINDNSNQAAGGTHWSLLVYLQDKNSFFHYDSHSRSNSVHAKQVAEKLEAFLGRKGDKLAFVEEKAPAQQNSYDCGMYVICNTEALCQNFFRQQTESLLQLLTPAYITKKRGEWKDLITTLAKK
SENP7 block: blocks the human protease SENP7. 1.5% of 330,000 active. inhibition, % at 5 µM. Q9BQF6. recombinant SENP7, Z-RLRGG-aminoluciferin luminescence, 40 min;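 active = inhibition above about 50% at the single test dose, limit read from the data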;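 note: plate controls were DMSO with enzyme for no effect and no enzyme buffer wells for full effect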
SENP8 block-2: inhibitors of human SENP8 protease. inhibition, % at 20 µM. 0.64% of 360,000 active. recombinant SENP8, Nedd8 substrate fluorescence. Q96LD8; in the data active = inhibition mostly above about 40%, no sharp cut-off; inactive = mostly below about 27%
SENP1 FRET inh: SENP1 (human) catalytic domain inhibition. Q9P0U3. recombinant SENP1 catalytic domain, CyPet-SUMO1-YPet FRET cleavage. inhibition, % at 10 µM. 0.21% of 360,000 active. AID 624204;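 active = inhibition at least 30% at 10 µM, raw YFP signal under a set limit, fluorescence ratio 0.5 to 1.5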;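 note: 0% = enzyme with DMSO and 100% = no enzyme wells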
Target sequence (Q9P0U3 419-644 limits assumed): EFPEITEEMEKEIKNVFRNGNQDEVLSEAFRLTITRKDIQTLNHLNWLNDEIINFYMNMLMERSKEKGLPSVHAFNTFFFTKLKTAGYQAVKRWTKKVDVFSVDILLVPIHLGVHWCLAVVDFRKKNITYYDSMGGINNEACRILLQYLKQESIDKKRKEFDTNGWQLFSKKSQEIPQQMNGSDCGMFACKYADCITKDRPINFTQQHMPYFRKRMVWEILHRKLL
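Test system: recombinant human SENP1 catalytic domain, His6-tagged / Medium: pH 8 Tris buffer with EDTA, NaCl, BME, BSA, NP40, catalase / Also added: SUMO1 FRET substrate flanked by Cypet and Ypet, 25 nM / Times: 50 min reaction at room temperature / Signal: FRET, CFP and YFP emission / Control set: no-enzyme low control and enzyme-plus-DMSO high control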
SENP6 block: SENP6 protease inhibition | Q9GZR1 | inhibition, % at 10 µM | Recombinant SENP6 catalytic domain, aminoluciferin luminescence | 1.8% of 330,000 active;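 active = inhibition above about 50% at the single tested dose, limit read from the data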;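 note: plate controls were DMSO wells with enzyme for no effect and DMSO wells lacking enzyme for full effect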
SENP8 conf: human SENP8 inhibition, confirmed. shares compounds with SENP7 block. Recombinant SENP8, Z-RLRGG-aminoluciferin luminescence, 60 min. inhibition, % at 12.5 µM. 40% of 6,200 active;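 active = mean inhibition across replicates above about 50%, limit read from the data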
SENP6 conf: confirmation of human SENP6 protease inhibitors | shares compounds with SENP7 block | recombinant SENP6, Z-RLRGG-aminoluciferin luminescence | inhibition, % at 12.5 µM | 58% of 6,200 active
SENP7 confirm: confirmation of human SENP7 protease inhibitors; recombinant SENP7, Z-RLRGG-aminoluciferin luminescence, 40 min; shares compounds with SENP7 block; AID 488917; 69% of 6,200 active; inhibition, % at 12.5 µM
Casp3 select: caspase-3 inhibition (SENP selectivity assay). shares compounds with SENP7 block. purified caspase-3, Z-DEVD-aminoluciferin luminescence, 60 min. inhibition, % at 12.5 µM. 60% of 6,200 active. AID 488918;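 active = mean inhibition above about 50%, limit read from the data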;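 note: plate controls were enzyme with DMSO for no effect and wells without caspase-3 for full effect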
SENP luc ctr: interferes with luciferase luminescence in SENP counter-screen; shares compounds with SENP7 block; Pre-incubated SENP8/Z-RLRGG-aminoluciferin, luciferase luminescence interference; inhibition, % at 12.5 µM; 39% of 6,200 active; AID 488919;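 active = mean inhibition above about 50% when retested at one dose, limit read from the data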;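 note: plate controls were DMSO wells with completed reaction for no effect and substrate without enzyme for full effect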
The depositor's hits bear a star; i = inactive; . = not tested or not shown. Rows were chosen to be rich in hits. Some 2.5% of all compounds tested hit in one or more screens of this group.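 Rule for the calls, unless noted: active = mean inhibition above about 50% in the one-dose retest (limit read from the data); inactive = the rest.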

SMILES	SENP8 block-1	SENP7 block	SENP8 block-2	SENP1 FRET inh	SENP6 block	SENP8 conf	SENP6 conf	SENP7 confirm	Casp3 select	SENP luc ctr
Cc1cc(C)c[n+](C2=C([O-])c3ccccc3C(=O)/C2=N\S(=O)(=O)c2cccs2)c1	21	15	75*	0	55*	40	59*	22	-4	-8
Cc1cccc2c(N=NC(=O)c3ccc(NS(=O)(=O)c4cccs4)cc3)c(O)[nH]c12	8	-6	24	2	-9	.	.	.	.	.
CC(=O)c1ccc(NC(=S)N2CCN(S(=O)(=O)c3ccc(F)cc3)CC2)cc1	-10	-10	-2	2	-3	.	.	.	.	.
Cn1c(-c2ccc(Br)o2)nc2ccccc21	95*	99*	4	-4	97*	0	98*	103*	98*	95*
O=C(COC(=O)/C=C/c1ccc([N+](=O)[O-])cc1)NNC(=O)c1ccccc1	-2	6	18	3	-6	.	.	.	.	.
O=C(Nc1scc(-c2ccc(Br)cc2)c1C(=O)O)c1ccccc1F	87*	13	-36	2	88*	87*	86*	68*	77*	33
O=S1(=O)N[C@@H](c2ccccc2)COc2cc(Br)ccc21	.	.	2	2	.	.	.	.	.	.
Cc1cc(C)nc(NC(=O)/C=C/c2cccs2)c1	28	54*	-6	-1	34	28	28	72*	55*	55*
COc1ccc(C(=O)Nc2nnc(SCC(=O)NCc3ccco3)s2)c(OC)c1	20	52*	-67	-1	57*	-6	32	68*	59*	-1
Nc1c(C(=O)NCC2CCCO2)c2nc3ccccc3nc2n1/N=C/c1ccncc1 (centres undefined)	.	.	-99	-39	.	.	.	.	.	.
COc1ccc(-c2nc3c(Br)c(N)c(Br)cc3o2)cc1	4	80*	-56	-3	4	-8	-12	12	38	-11
O=C(Nc1nc2c(s1)CCCC2)c1ccc(N2C(=O)CCC2=O)cc1	-17	3	-15	1	3	.	.	.	.	.
O=C(NC(=S)NCCc1ccccc1)c1cccc(Cl)c1	0	-11	12	3	-15	.	.	.	.	.
COC(=O)CSc1nnc(C2COc3ccccc3O2)n1-c1ccccc1 (centres undefined)	-1	76*	10	1	-4	-8	-1	-5	-3	-5
CCO/C=C1/C(=O)N(Cc2ccccc2)C(=O)c2ccccc21	90*	81*	-408	-35	94*	82*	97*	86*	98*	7
CC1CN(C2=Nc3cccc4cccc2c34)CC(C)O1 (centres undefined)	21	10	-66	-40	45	.	.	.	.	.
Clc1ccccc1Nc1nc(-c2cccnc2)cs1	74*	83*	20	2	88*	89*	86*	97*	66*	53*
CCn1c(/C=C/c2ccccc2)nc2ccccc21	85*	92*	-270	-3	97*	94*	94*	101*	94*	95*
CN(C)c1ccc(-c2nc3ccccc3n2C)cc1	89*	96*	-261	1	91*	96*	98*	102*	98*	96*
Cc1nn(-c2ccccc2Cl)c(Cl)c1/C=N/Nc1cccc(C(=O)O)c1	97*	95*	-7	3	97*	99*	101*	103*	91*	98*
COC(=O)c1ccc(-c2nc3cc(Cl)c(N)cc3s2)cc1	28	97*	-409	-14	63*	-18	-4	18	38	-5
COc1cccc(CNC(C)(C)CO)c1OCc1ccc(Cl)cc1	4	4	16	1	-13	.	.	.	.	.
